In ChEMBL document CHEMBL3853307, “Anti-inflammatory Effect of Methyl Gallate on Experimental Arthritis: Inhibition of Neutrophil Recruitment, Production of Inflammatory Mediators, and Activation of Macrophages” (J Nat Prod, 2016):
The source made the active and inactive calls. No cut-off for these calls is given here.

Experiments:
Mus musculus [1] = assay: Antiinflammatory activity in C57BL/6 mouse assessed as inhibition of zymosan-induced total leukocyte recruitment in synovial cavity at 0.7 to 70 mg/kg, po administered 1 hr prior to zymosan challenge measured after 6 to 24 hrs by particle counting method; format: functional, organism-based
In short: (§1)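 Male C57BL/6 mice, fasted overnight, dosed orally (vehicle saline/water, 200 μL) or i.p. 1 h before zymosan (500 μg in 25 μL saline, i.a., left knee). Knee swelling measured as change in transverse diameter from basal by digital caliper (mm). Synovial washes (PBS/EDTA) counted on a particle counter; differentials from May-Grünwald-Giemsa cytospins, cells ×10^5/cavity. Sampled at 6 and/or 24 h; seven mice/group.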

Mus musculus [2] = assay: Antiinflammatory activity in C57BL/6 mouse assessed as inhibition of zymosan-induced neutrophil migration in articular cavity at 7 mg/kg, po administered 1 hr prior to zymosan challenge measured at 6 hrs relative to control; format: functional; conditions: C57BL/6, po; in short: as §1
Mus musculus [3] = assay: Antiinflammatory activity in C57BL/6 mouse assessed as inhibition of zymosan-induced infiltration of inflammatory cells into synovial tissue at 7 mg/kg, po administered 1 hr prior to zymosan challenge measured at 6 to 24 hrs by hematoxylin and eosin staining-based optical microscopy; format: functional, organism-based
In short: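 Mice dosed orally or i.p. 1 h before i.a. zymosan (500 μg/cavity) or saline. Whole knees taken at 6 and 24 h from six mice, fixed in 10% formalin 48 h, decalcified in 10% EDTA/PBS 1−2 weeks, paraffin-embedded. 5 μm sections H&E-stained and examined by light microscopy. Parameter scores summed into an arthritis index; means ± SEM, two experiments.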

Mus musculus [4] = assay: Antiinflammatory activity in C57BL/6 mouse assessed as inhibition of zymosan-induced IL6 production in cell-free supernatant of knee joint synovial washes at 7 mg/kg, po administered 1 hr prior to zymosan challenge measured at 6 to 24 hrs by sandwich ELISA method; format: functional, organism-based
In short: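 Male C57BL/6 mice (18−22 g), fasted overnight, dosed orally (in filtered water, 200 μL) or i.p. 1 h before i.a. zymosan (500 μg in 25 μL saline) into left knee; contralateral knee got vehicle. Synovial cavity washed twice with 150 μL PBS/10 mM EDTA at 6 and 24 h; washes spun 400g 10 min, 4 °C. Cytokines measured by sandwich ELISA, LTB4/PGE2 by EIA (pg/mL); six mice/group, two experiments.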

What does the source list for `COC(=O)c1cc(O)c(O)c(O)c1` [GALLIC ACID METHYL ESTER]?
inhibition (Mus musculus [1]): Active; inhibition in vivo at 7 mg/kg (Mus musculus [2]): 64%; inhibition (Mus musculus [3]): Active; inhibition (Mus musculus [4]): Active
